Calls of active or inactive are those of the source. The calls are words filed in the database; no cut-off is given here.
Key:
[1] = test system: Mus musculus; test: Ratio of the relative tumor volume in the Tx group over the control group at day 60, at 2 mg/kg dose (ip) given on days 1, 5 and 9 (In vivo antitumor activity in nude mice); format: functional
How it was run: (§1)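 SK-Hep-1 human liver tumor cells inoculated sc into male nude mice. Dosing began once tumors reached 5 mm × 5 mm, given ip on days 1, 5 and 9. Vehicle was normal saline for the reference platinum drug and 5% dextrose for the other Pt complexes. Controls received saline or 5% dextrose. Recorded: T/C (%), body-weight change at nadir, and deaths per group.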

[2] = test system: Mus musculus; test: Ratio of the relative tumor volume in the Tx group over the control group at day 60, at 4 mg/kg dose (ip) given on days 1, 5 and 9 (In vivo antitumor activity in nude mice); format: functional; how it was run: as §1
[3] = test system: Mus musculus; test: Ratio of the relative tumor volume in the Tx group over the control group at day 60, at 8 mg/kg dose (ip) given on days 1, 5 and 9 (In vivo antitumor activity in nude mice); format: functional; how it was run: as §1
[4] = test system: Mus musculus; test: In vivo antitumor activity in SK-Hep-1 sc-Inoculated Xenograft in male nude mice dosed at 2 mg/kg (ip)on days 1,5 and 9; Not active; format: functional, organism-based; parameters: dose 2 mg/kg; how it was run: as §1
[5] = test system: Mus musculus; test: In vivo antitumor activity in SK-Hep-1 sc-Inoculated Xenograft in male nude mice dosed at 4 mg/kg (ip)on days 1,5 and 9; Not active; format: functional, organism-based; parameters: dose 4 mg/kg; how it was run: as §1
[6] = test system: Mus musculus; test: In vivo antitumor activity in SK-Hep-1 sc-Inoculated Xenograft in male nude mice dosed at 8 mg/kg (ip)on days 1,5 and 9; format: functional; how it was run: as §1
[7] = test system: Mus musculus; test: In vivo antitumor activity in SK-Hep-1 sc-Inoculated Xenograft in male nude mice dosed at 10 mg/kg (ip)on days 1,5 and 9; Acutely toxic; format: functional, organism-based; parameters: dose 10 mg/kg; how it was run: as §1
[8] = test system: L1210; test: Cytotoxicity against […]resistant mouse leukemia, assessed by MTT assay after 72 h of compound exposure (resistance level); format: functional, cell-based
How it was run: (§2)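 MTT cytotoxicity assay run on cisplatin-sensitive parental cells and cisplatin-resistant sublines. Drug exposure was 72 h for L1210 and 96 h for NCI:H460. IC50 determined for each cell line. Fold resistance = IC50 in resistant cells divided by IC50 in parental cells.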

[9] = test system: L1210; test: Cytotoxicity against […]sensitive mouse leukemia, assessed by MTT assay after 72 hr of compound exposure; format: functional, cell-based; how it was run: as §2
[10] = test system: L1210; test: Growth inhibitory activity against L1210 mouse leukemia cancer cell line; format: functional, cell-based
How it was run: (§3)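 Tetrazolium (MTT) assay. Drug treatment began 24 h after cell seeding, exposure lasted 72 h, and the MTT test followed. Read-out was IC50.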

[11] = test system: MDA-MB-231; test: Growth inhibitory activity against MDA-MB-231 human breast cancer cell line; format: functional, cell-based; how it was run: as §3
[12] = test system: Mus musculus; test: Toxicity in male nude mice measured as N (no. of deaths), at 25 mg/kg (ip) given on days 1, 5 and 9; format: organism-based; parameters: dose 25 mg/kg; settings: in vivo; how it was run: as §1
[13] = test system: Mus musculus; test: Toxicity in male nude mice measured as N (no. of deaths), at 50 mg/kg (ip) given on days 1, 5 and 9; format: organism-based; parameters: dose 50 mg/kg; settings: in vivo; how it was run: as §1
[14] = test system: Mus musculus; test: Toxicity in male nude mice measured as N (no. of deaths), at 75 mg/kg (ip) given on days 1, 5 and 9; format: organism-based; parameters: dose 75 mg/kg; settings: in vivo; how it was run: as §1
[15] = test system: Mus musculus; test: Toxicity in male nude mice measured as N (no. of deaths), at 100 mg/kg (ip) given on days 1, 5 and 9; format: organism-based; parameters: dose 100 mg/kg; settings: in vivo; how it was run: as §1
[16] = test system: Mus musculus; test: Toxicity in male nude mice measured as N (no. of deaths), at 120 mg/kg (ip) given on days 1, 5 and 9; format: organism-based; parameters: dose 120 mg/kg; settings: in vivo; how it was run: as §1
[17] = test system: NCI-H460; test: Growth inhibitory activity against NCI-H460 human lung cancer cell line; format: functional, cell-based; how it was run: as §3
[18] = test system: NCI-H460; test: Cytotoxicity against NCI-H460-resistant Human Nonsmall Cell Lung Cancer cell line assessed by MTT assay after 96 hr of compound exposure (resistance level); format: functional, cell-based; how it was run: as §2
[19] = test system: NCI-H460; test: Cytotoxicity against NCI-H460-sensitive Human Nonsmall Cell Lung Cancer cell line assessed by MTT assay after 96 hr of compound exposure; format: functional, cell-based; how it was run: as §2
[20] = test system: NTERA-2-cl-D1; test: Growth inhibitory activity against […]-cl-D1 human testicular cancer cell line; format: functional, cell-based; how it was run: as §3
[21] = test system: SK-HEP1; test: Growth inhibitory activity against SK-Hep1 human liver cancer cell line; format: functional, cell-based; how it was run: as §3
[22] = test system: SK-OV-3; test: Growth inhibitory activity against SK-OV-3 human ovarian cancer cell line; format: functional, cell-based; how it was run: as §3
[23] = test system: COLO 320DM; test: Growth inhibitory activity against COLO-320-DM human colon cancer cell line; format: functional, cell-based; how it was run: as §3
[24] = test system: Mus musculus; test: Ratio of the relative tumor volume in the Tx group over the control group at day 60, at 25 mg/kg dose (ip) given on days 1, 5 and 9 (In vivo antitumor activity in nude mice); format: functional, organism-based; parameters: dose 25 mg/kg
[25] = test system: Mus musculus; test: Ratio of the relative tumor volume in the Tx group over the control group at day 60, at 75 mg/kg dose (ip) given on days 1, 5 and 9 (In vivo antitumor activity in nude mice); format: functional, organism-based; parameters: dose 75 mg/kg
[26] = test system: Mus musculus; test: Ratio of the relative tumor volume in the Tx group over the control group at day 60, at 100 mg/kg dose (ip) given on days 1, 5 and 9 (In vivo antitumor activity in nude mice); format: functional, organism-based; parameters: dose 100 mg/kg
[27] = test system: Mus musculus; test: Ratio of the relative tumor volume in the Tx group over the control group at day 60, at 120 mg/kg dose (ip) given on days 1, 5 and 9 (In vivo antitumor activity in nude mice); format: functional, organism-based; parameters: dose 120 mg/kg
[28] = test system: Mus musculus; test: In vivo antitumor activity in SK-Hep-1 sc-Inoculated Xenograft in male nude mice dosed at 25 mg/kg (ip)on days 1,5 and 9; Not active; format: functional, organism-based; parameters: dose 25 mg/kg
How it was run: (§4)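 Male nude mice bearing subcutaneous SK-Hep-1 human liver tumor xenografts. Dosing started once tumors reached 5 mm × 5 mm, given ip on days 1, 5 and 9. Cisplatin was given in normal saline and other Pt complexes in 5% dextrose; controls received either vehicle. T/C (%), weight change at nadir and deaths recorded.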

[29] = test system: Mus musculus; test: In vivo antitumor activity in SK-Hep-1 sc-Inoculated Xenograft in male nude mice dosed at 50 mg/kg (ip)on days 1,5 and 9; Not active; format: functional, organism-based; parameters: dose 50 mg/kg; how it was run: as §4
[30] = test system: Mus musculus; test: In vivo antitumor activity in SK-Hep-1 sc-Inoculated Xenograft in male nude mice dosed at 75 mg/kg (ip)on days 1,5 and 9; Not active; format: functional, organism-based; parameters: dose 75 mg/kg; how it was run: as §4
[31] = test system: Mus musculus; test: In vivo antitumor activity in SK-Hep-1 sc-Inoculated Xenograft in male nude mice dosed at 100 mg/kg (ip)on days 1,5 and 9; format: functional, organism-based; parameters: dose 100 mg/kg; how it was run: as §4
[32] = test system: Mus musculus; test: In vivo antitumor activity in SK-Hep-1 sc-Inoculated Xenograft in male nude mice dosed at 120 mg/kg (ip)on days 1,5 and 9; format: functional, organism-based; parameters: dose 120 mg/kg; how it was run: as §4
[33] = test system: Mus musculus; test: Ratio of the relative tumor volume in the Tx group over the control group at day 60, at 50 mg/kg dose (ip) given on days 1, 5 and 9 (In vivo antitumor activity in nude mice); format: functional, organism-based; parameters: dose 50 mg/kg
[34] = test system: L1210; test: Cytotoxicity against Cisplatin-resistant L1210-resistant mouse leukemia, assessed by MTT assay after 72 hr of compound exposure (resistance level); format: functional, cell-based; how it was run: as §2
[35] = test system: Mus musculus; test: Toxicity in male nude mice measured as N (no. of deaths), at 2 mg/kg (ip) given on days 1, 5 and 9; format: organism-based; parameters: dose 2 mg/kg; settings: in vivo; how it was run: as §1
[36] = test system: Mus musculus; test: Toxicity in male nude mice measured as N (no. of deaths), at 4 mg/kg (ip) given on days 1, 5 and 9; format: organism-based; parameters: dose 4 mg/kg; settings: in vivo; how it was run: as §1
[37] = test system: Mus musculus; test: Toxicity in male nude mice measured as N (no. of deaths), at 8 mg/kg (ip) given on days 1, 5 and 9; format: organism-based; parameters: dose 8 mg/kg; settings: in vivo; how it was run: as §1
[38] = test system: Mus musculus; test: Toxicity in male nude mice measured as N (no. of deaths), at 10 mg/kg (ip) given on days 1, 5 and 9; format: organism-based; parameters: dose 10 mg/kg; settings: in vivo; how it was run: as §1
[39] = test system: Mus musculus; test: Ratio of the relative tumor volume in the Tx group over the control group at day 60, at 10 mg/kg dose (ip) given on days 1, 5 and 9 (In vivo antitumor activity in nude mice); format: functional, organism-based; parameters: dose 10 mg/kg
[40] = test system: Mus musculus; test: In vivo antitumor activity in SK-Hep-1 sc-Inoculated Xenograft in male nude mice dosed at 4 mg/kg (ip)on days 1,5 and 9; format: functional, organism-based; parameters: dose 4 mg/kg; how it was run: as §4
[41] = test system: Mus musculus; test: In vivo antitumor activity in SK-Hep-1 sc-Inoculated Xenograft in male nude mice dosed at 10 mg/kg (ip)on days 1,5 and 9; format: functional, organism-based; parameters: dose 10 mg/kg; how it was run: as §4

Row | Compound | T/C [1] [%] | T/C [2] [%] | T/C [3] [%] | Weight change at nadir [4] | Weight change at nadir [6] [%] | IC50 [9] [µM] | IC50 [10] [µM] | IC50 [11] [µM] | IC50 [17] [µM] | IC50 [18] [µM] | IC50 [19] [µM] | IC50 [20] [µM] | IC50 [21] [µM] | IC50 [22] [µM] | IC50 [23] [µM] | other results
1 | O=C1OC(=O)C2C3CCC(O3)C12 (stereo unspecified) [DEMETHYL-CANTHARIDIN] | 63.2 | 66.1 | 34.8 | inactive | -20 |  |  |  |  |  |  |  |  |  |  | Weight change at nadir [5]: inactive; Weight change at nadir [7]: Toxic
2 | CARBOPLATIN [listing 1 of 2 here] |  |  |  |  |  | 17.8 | 10.1 | 1080 | 60.3 | 54.6 | 17.8 | 2.75 | 501 | 149 | 188 | IC50 [8]: 138 µM; No. of deaths [12]: 1; No. of deaths [13]: 2; No. of deaths [14]: 2; No. of deaths [15]: 5; No. of deaths [16]: 4
3 | CARBOPLATIN [listing 2 of 2 here] |  |  |  |  |  |  |  |  |  |  |  |  |  |  |  | T/C [24]: 87.5%; T/C [25]: 44.9%; T/C [26]: 67.8%; T/C [27]: 62.8%; Weight change at nadir [28]: inactive; Weight change at nadir [29]: inactive; Weight change at nadir [30]: inactive; Weight change at nadir [31]: -21%; Weight change at nadir [32]: -40%; T/C [33]: 109%
4 | CISPLATIN [listing 1 of 2 here] |  |  |  |  |  | 1.01 | 0.51 | 65.7 | 11.3 | 4.96 | 0.59 | 0.19 | 54.1 | 15.2 | 11.9 | IC50 [34]: 14.5 µM; No. of deaths [35]: 1; No. of deaths [36]: 4; No. of deaths [37]: 4; No. of deaths [38]: 4
5 | CISPLATIN [listing 2 of 2 here] | 87.5 | 81.1 | 47.1 | inactive | -35 |  |  |  |  |  |  |  |  |  |  | T/C [39]: 39.6%; Weight change at nadir [40]: -25%; Weight change at nadir [41]: -40%

Source: ChEMBL document CHEMBL1134507, “Potential new antitumor agents from an innovative combination of demethylcantharidin, a modified traditional Chinese medicine, with a platinum moiety” (J Med Chem, 2001)
